Assay results collected from several papers.
TYK2: Non-receptor tyrosine-protein kinase TYK2 (TYK2, Homo sapiens, UniProt P29597)
TYK2 JH2: Non-receptor tyrosine-protein kinase TYK2, JH2 (TYK2, Homo sapiens, UniProt P29597)
TYK2 JH1: Non-receptor tyrosine-protein kinase TYK2, JH1 (TYK2, Homo sapiens, UniProt P29597)

Structure (SMILES)	target	test	setting	quantity	value
Cc1cnc(NC2CCOCC2)nc1-n1cnc(C(=O)NC(CN)c2cc(F)cc(Cl)c2)c1 (stereo not shown)	TYK2	enzyme activity, inhibitor, radiometric	1 µM	remaining activity	96%
COc1cc2nccc(Oc3ccc(NC(=O)c4c5n(n(-c6ccc(F)cc6)c4=O)CCCC5)cc3)c2cc1OC	TYK2	enzyme activity, inhibitor	0.1 µM	inhibition	-28%
CCC(=N\O)/C(C)=C/c1ccc(F)cc1	TYK2 JH2	cell-free assay, competition with immobilised ligand	1 µM	remaining binding	73%
COc1cc2ncnc(Nc3ccc(Oc4ccccc4)c(C)c3C)c2cc1OC	TYK2	enzyme activity, inhibitor	1 µM	inhibition	-2%
COCCOc1nc(-c2ccc(Cl)nc2)nc2c1CN(C(=O)c1ncn3ccccc13)CC2	TYK2 JH1	cell-free assay, competition with immobilised ligand	0.1 µM	remaining binding	100%
O=C1Nc2ccc(Cl)cc2C1=Cc1cc(Cl)c(O)c(Cl)c1	TYK2	cell-free assay	0.5 µM	remaining signal	26.9%
O=C(CSc1nc2nccnc2c(=O)n1CCc1ccccc1)Nc1nccs1	TYK2	enzyme activity, inhibitor	10 µM	inhibition	5%
F[C@@H]1CCN(c2nccc(-c3cnn4ncccc34)n2)C1	TYK2 JH1	cell-free assay, competition with immobilised ligand	1 µM	remaining binding	100%
CNC(=O)c1cc(Oc2ccc(NC(=O)Nc3ccc(Cl)c(C(F)(F)F)c3)cc2)ccn1	TYK2	cell-free assay	0.5 µM	remaining signal	98.9%
CC(C)(O)[C@H]1CC[C@H](Nc2ccc3ncc(-c4cccc(C(F)(F)F)c4)n3n2)CC1	TYK2	enzyme activity, inhibitor	1 µM	remaining activity	73.7%
Cc1c(C(=O)O)cc(-c2ccc(C3CCNCC3)cc2)c2ccc(-c3ccc(C(F)(F)F)cc3)cc12	TYK2 JH1	binding, competition with immobilised ligand	1 µM	remaining binding	100%
N[C@H]1CCN(c2nccc(-c3cnn4ncccc34)n2)C1	TYK2 JH1	cell-free assay	1 µM	remaining signal	76%
CN1CC(Oc2cnc(C#N)cc2-c2ccn3nc(NC(=O)C4CC4)cc3c2)C1	TYK2	enzyme activity, inhibitor	1 µM	inhibition	-10%
Nc1ncnc2occ(-c3ccc(NC(=O)Nc4cc(C(F)(F)F)ccc4F)cc3)c12	TYK2 JH2	cell-free assay, inhibitor	20 µM	remaining signal	100%
CN(c1nccc(-c2cnn3ncccc23)n1)C1CC1	TYK2 JH1	cell-free assay	1 µM	remaining signal	100%
O=c1nc(-c2ccccn2)sc2ccccc12	TYK2 JH2	binding, competition with immobilised ligand	1 µM	remaining binding	98%
CC1CCCN1c1nccc(-c2cnn3ncccc23)n1 (stereo not shown)	TYK2	binding	1 µM	remaining binding	87%
Cc1ccc(C(=O)NCc2ccsc2)cc1C#Cc1cn(C(C)C)c2ncnc(N)c12	TYK2	enzyme activity, inhibitor	1 µM	activity vs control	49%
Nc1nc(Nc2ccc(S(N)(=O)=O)cc2)nn1C(=O)c1c(F)cccc1F	TYK2	cell-free assay	0.5 µM	remaining signal	0.878%
C[C@H]1CCN(c2nccc(-c3cnn4ncccc34)n2)C1	TYK2 JH1	cell-free assay	1 µM	remaining signal	63%
CCOC(=O)c1cc2cc(-c3cc(C(=O)NCc4ccc(C(=O)O)cc4)nn3C)ccc2[nH]1	TYK2 JH1	cell-free assay, competition with immobilised ligand	0.1 µM	remaining binding	90%
Cc1sc(C(=O)NC2COC2)cc1-n1cc(NC(=O)Nc2c(F)cccc2Cl)cn1	TYK2	enzyme activity, inhibitor	10 µM	remaining activity	114%
CCOCCn1cc(C(=O)Nc2ccc(-n3nc(-c4cccnc4)cc3C(F)(F)F)cn2)ccc1=O	TYK2 JH1	cell-free assay, competition with immobilised ligand	1 µM	remaining binding	100%
Cc1cnn2ncc(-c3ccnc(N(C)C)n3)c2c1	TYK2	binding	1 µM	remaining binding	32%
CN([C@@H]1CCc2c(CC(=O)O)c3ccccc3n2C1)S(=O)(=O)c1ccc(F)cc1	TYK2 JH1	cell-free assay, competition with immobilised ligand	1 µM	remaining binding	100%
CC(C)(C)c1nc(-c2cccc(NS(=O)(=O)c3c(F)cccc3F)c2F)c(-c2ccnc(N)n2)s1	TYK2	enzyme activity, inhibitor, radiometric	1 µM	remaining activity	96%
O=C(NCc1ncc(C(F)(F)F)cc1Cl)c1ccc2c(c1)C1(CCS(=O)(=O)CC1)[C@H](C1CC1)N2S(=O)(=O)c1ccc(F)cc1	TYK2 JH2	cell-free assay, competition with immobilised ligand	1 µM	remaining binding	79%
O=C(Nc1cnn(-c2csc(C(=O)NC3COC3)c2)c1)Nc1ccccc1Cl	TYK2	enzyme activity, inhibitor	5 µM	remaining activity	95.9%
